Experimental data taken from ChEMBL document CHEMBL4831496, “Noncovalent EGFR T790M/L858R inhibitors based on diphenylpyrimidine scaffold: Design, synthesis, and bioactivity evaluation for the treatment of NSCLC” (Eur J Med Chem, 2021).
Active and inactive are the calls of the source. The rule behind the calls is not given here.

How the values were obtained:
NCI-H1975 [1] = test: Antimigratory activity against human NCI-H1975 cells assessed as narrowing of scratch width at 0.5 to 2 uM incubated for 24 to 48 hrs by scratch wound healing assay based fluorescence microscopic analysis; type: functional, cell-based; details: dose 0.5-2 µM, time 24-48 hrs
In short: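 H1975 monolayers cultured 48 h at 37 °C, then scratched and washed with PBS. Cells treated at […] and imaged by fluorescence microscope at 0, 24 and 48 h, with an untreated negative control.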

NCI-H1975 [2] = test: Induction of apoptosis in human NCI-H1975 cells assessed as necrotic cells at 2 uM incubated for 48 hrs by AnnexinV/FITC and propidium iodide staining based flow cytometry analysis (reference value: 2.99%); type: functional
NCI-H23 = test: Antiproliferative activity against human NCI-H23 cells harboring KRAS mutant assessed as reduction in cell viability incubated for 72 hrs by CCK8 assay; type: functional, cell-based; details: NCI-H23, 72 h
In short: (§1)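 Cells kept as monolayers at 37 °C, 5% CO2, seeded 3000-4000/well for 12 h, then exposed to compounds for 72 h. CCK-8 added for 1-2 h at 37 °C, absorbance read at 450 nm. Each dose run in triplicate, experiment repeated at least three times. IC50 taken from dose-response curves.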

NCI-H1975 [3] = test: Induction of apoptosis in human NCI-H1975 cells assessed as necrotic cells at 0.125 uM incubated for 48 hrs by AnnexinV/FITC and propidium iodide staining based flow cytometry analysis (reference value: 2.99%); type: functional
NCI-H1975 [4] = test: Induction of morphological changes in human NCI-H1975 cells assessed as increase in fusiform and sickle cell type abnormal cells at 0.5 to 2 uM incubated for 48 hrs by DAPI staining based fluorescence microscopic analysis; type: functional; details: dose 0.5-2 µM
In short: (§2)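 H1975 cells seeded at about 2 × 10⁵/well for 12 h, then treated. Cells fixed in 10% formaldehyde for 10 min, stained with DAPI for 10 min at room temperature and examined by fluorescence microscopy. Cell shape was also viewed under natural light.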

[5] = MRT (0 to infinity) in Sprague-Dawley rat at 25 mg/kg, iv by LC-MS/MS analysis; type: ADME, organism-based; details: in vivo
In short: (§3)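 Male Sprague-Dawley rats (200 ± 20 g), acclimatised 1 week at 25 ± 2 °C, 50-60% RH; six rats given 25 mg/kg by tail vein. Retro-orbital blood into heparin at 10, 20, 40 min and 1, 2, 3, 4, 6, 8, 12, 24 h. Plasma ethyl acetate-extracted and quantified by LC-MS/MS, transition m/z 485.3/452.3.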

NCI-H1975 [6] = test: Induction of apoptosis in human NCI-H1975 cells assessed as early apoptotic cells at 2 uM incubated for 48 hrs by AnnexinV/FITC and propidium iodide staining based flow cytometry analysis (reference value: 1.39%); type: functional
NCI-H1975 [7] = test: Induction of apoptosis in human NCI-H1975 cells assessed as late apoptotic cells at 2 uM incubated for 48 hrs by AnnexinV/FITC and propidium iodide staining based flow cytometry analysis (reference value: 0.73%); type: functional
NCI-H1975 [8] = test: Induction of apoptosis in human NCI-H1975 cells assessed as late apoptotic cells at 0.5 uM incubated for 48 hrs by AnnexinV/FITC and propidium iodide staining based flow cytometry analysis (reference value: 0.73%); type: functional
[9] = AUC (0 to infinity) in Sprague-Dawley rat at 25 mg/kg, iv by LC-MS/MS analysis; type: ADME, organism-based; design: route intravenous, time infinity, dose 25 mg/kg; details: in vivo; in short: as §3
NCI-H1975 [10] = test: Induction of apoptosis in human NCI-H1975 cells assessed as early apoptotic cells at 0.125 uM incubated for 48 hrs by AnnexinV/FITC and propidium iodide staining based flow cytometry analysis (reference value: 1.39%); type: functional
NCI-H1975 [11] = test: Induction of cell cycle arrest in human NCI-H1975 cells assessed as accumulation of cells at S phase at 0.5 uM incubated for 48 hrs by propidium iodide staining based flow cytometry analysis (reference value: 11.72%); type: functional
NCI-H1975 [12] = test: Induction of cell cycle arrest in human NCI-H1975 cells assessed as accumulation of cells at G0/G1 phase at 2 uM incubated for 48 hrs by propidium iodide staining based flow cytometry analysis (reference value: 58.05%); type: functional
NCI-H1975 [13] = test: Induction of cell cycle arrest in human NCI-H1975 cells assessed as accumulation of cells at G0/G1 phase at 0.125 uM incubated for 48 hrs by propidium iodide staining based flow cytometry analysis (reference value: 58.05%); type: functional
NCI-H1975 [14] = test: Induction of morphological changes in human NCI-H1975 cells assessed as chromatin shrinkage and gathering to nuclear membrane at 0.5 to 2 uM incubated for 48 hrs by DAPI staining based fluorescence microscopic analysis; type: functional, cell-based; details: dose 0.5-2 µM; in short: as §2
A549 = test: Antiproliferative activity against human A549 cells harboring KRAS G12S mutant assessed as reduction in cell viability incubated for 72 hrs by CCK8 assay; type: functional, cell-based; details: A549, 72 h; in short: as §1
NCI-H1975 [15] = test: Induction of cell cycle arrest in human NCI-H1975 cells assessed as accumulation of cells at G2/M phase at 0.5 uM incubated for 48 hrs by propidium iodide staining based flow cytometry analysis (reference value: 30.23%); type: functional
A-431 = test: Cytotoxicity against human A-431 cells harboring wild type EGFR assessed as reduction in cell viability incubated for 72 hrs by CCK8 assay; type: cell-based; details: A-431, 72 h; in short: as §1
NCI-H1975 [16] = test: Induction of cell cycle arrest in human NCI-H1975 cells assessed as accumulation of cells at G0/G1 phase at 0.5 uM incubated for 48 hrs by propidium iodide staining based flow cytometry analysis (reference value: 58.05%); type: functional
[17] = MRT (0 to t) in Sprague-Dawley rat at 25 mg/kg, iv measured for 24 hrs by LC-MS/MS analysis; type: ADME, organism-based; details: in vivo; in short: as §3
NCI-H1975 [18] = test: Induction of cell cycle arrest in human NCI-H1975 cells assessed as accumulation of cells at S phase at 2 uM incubated for 48 hrs by propidium iodide staining based flow cytometry analysis (reference value: 11.72%); type: functional
Homo sapiens = organism: Homo sapiens; test: Selectivity index, ratio of IC50 for wild type EGFR (unknown origin) to IC50 for EGFR L858R/T790M double mutant (unknown origin)
[19] = Elimination half life in Sprague-Dawley rat at 25 mg/kg, iv measured for 24 hrs by LC-MS/MS analysis; type: ADME, organism-based; details: in vivo, read-out: beta t1/2 (converted); in short: as §3
NCI-H1975 [20] = test: Induction of apoptosis in human NCI-H1975 cells assessed as viable cells at 0.125 uM incubated for 48 hrs by AnnexinV/FITC and propidium iodide staining based flow cytometry analysis (reference value: 94.9%); type: functional; details: read-out: Activity
L02 = test: Antiproliferative activity against human L02 cells assessed as reduction in cell viability incubated for 72 hrs by CCK8 assay; type: cell-based; details: L02, 72 h
NCI-H1975 [21] = test: Induction of apoptosis in human NCI-H1975 cells assessed as viable cells at 2 uM incubated for 48 hrs by AnnexinV/FITC and propidium iodide staining based flow cytometry analysis (reference value: 94.9%); type: functional; details: read-out: Activity
NCI-H1975 [22] = test: Induction of cell cycle arrest in human NCI-H1975 cells assessed as accumulation of cells at G2/M phase at 2 uM incubated for 48 hrs by propidium iodide staining based flow cytometry analysis (reference value: 30.23%); type: functional
NCI-H1975 [23] = test: Induction of apoptosis in human NCI-H1975 cells assessed as necrotic cells at 0.5 uM incubated for 48 hrs by AnnexinV/FITC and propidium iodide staining based flow cytometry analysis (reference value: 2.99%); type: functional

O=C(NO)c1ccccc1Nc1nc(Nc2ccc(OCCN3CCOCC3)cc2)ncc1Cl
Activity (NCI-H1975 [1]): Active | Activity (NCI-H1975 [2]): 0.14% | IC50 (NCI-H23): 625 nM | Activity (NCI-H1975 [3]): 0.01% | Activity (NCI-H1975 [4]): Active | MRT inf [5]: 13.1 h | Activity (NCI-H1975 [6]): 90.55% | Activity (NCI-H1975 [7]): 0.67% | Activity (NCI-H1975 [8]): 0.56% | AUC(0-inf) [9]: 45200 ng·h/mL | Activity (NCI-H1975 [10]): 4% | Activity (NCI-H1975 [11]): 9.86% | Activity (NCI-H1975 [12]): 57.28% | Activity (NCI-H1975 [13]): 20.25% | Activity (NCI-H1975 [14]): Active | IC50 (A549): 97.7 nM | Activity (NCI-H1975 [15]): 70.99% | IC50 (A-431): 1070 nM | Activity (NCI-H1975 [16]): 19.16% | MRT last at 24 h [17]: 8.2 h | Activity (NCI-H1975 [18]): 10.83% | Ratio IC50 (Homo sapiens): 43.4 | half-life [19]: 571 min | viability at 0.125 µM (NCI-H1975 [20]): 95.7% | IC50 (L02): 3.05 µM | viability at 2 µM (NCI-H1975 [21]): 8.63% | Activity (NCI-H1975 [22]): 31.9% | Activity (NCI-H1975 [23]): 0.07%
